# M1 PAM: positive allosteric modulators of human M1 muscarinic receptor. P11229. CHO-K1 hM1, Fluo-8 calcium fluorescence, ACh EC20; 0% = ACh EC20, 100% = maximal ACh. activation, % at 3 µM. 360,000 compounds, 0.088% hits; in the data active = activation above about 19%, passing the limit was not always enough
# Target sequence (P11229 whole entry, looked up): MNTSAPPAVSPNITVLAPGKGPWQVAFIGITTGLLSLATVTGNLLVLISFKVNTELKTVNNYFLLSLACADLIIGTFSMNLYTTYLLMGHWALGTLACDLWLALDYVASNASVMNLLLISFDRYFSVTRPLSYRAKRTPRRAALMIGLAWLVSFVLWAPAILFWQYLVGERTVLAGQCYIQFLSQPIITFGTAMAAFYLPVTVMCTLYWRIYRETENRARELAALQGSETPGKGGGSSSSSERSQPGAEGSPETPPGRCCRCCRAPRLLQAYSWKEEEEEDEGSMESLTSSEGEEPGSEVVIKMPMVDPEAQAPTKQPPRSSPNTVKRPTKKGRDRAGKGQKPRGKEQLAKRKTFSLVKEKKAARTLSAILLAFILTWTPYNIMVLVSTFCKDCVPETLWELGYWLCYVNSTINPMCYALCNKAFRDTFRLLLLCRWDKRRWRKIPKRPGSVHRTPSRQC
# M5 antag: CHRM5 antagonism in calcium assay; P08912; CHO-hM5 cells, Fluo-8 calcium fluorescence, ACh EC80; inhibition, % at 3 µM; 360,000 compounds, 0.59% hits;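 active = inhibition above a per-plate cutoff, the mean of that plate's test compounds plus 3 SD, cut at about 27% in these data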;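 also: 0% = acetylcholine EC80 with DMSO and 100% = DMSO without agonist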
# M1 antag: blocks human M1 muscarinic receptor. inhibition, % at 3 µM. P11229. 360,000 compounds, 1.3% hits. CHO-K1 hM1, Fluo-8 calcium fluorescence, ACh EC80 antagonist;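 active = percent inhibition above its own plate's cutoff, namely the mean of that plate's compound wells plus 3 SD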;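 also: peak over basal fluorescence ratio during 140 s after agonist addition; 0% = ACh EC80 plus DMSO and 100% = DMSO alone without agonist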
# M1 ag: activates human CHRM1 receptor | CHO-K1 hM1, Fluo-8 calcium fluorescence, agonist mode; 0% DMSO, 100% acetylcholine EC100 | activation, % at 3 µM | P11229 | 360,000 compounds, 0.33% hits;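 active = activation above the run's mean compound activation plus 3 SD, cut at about 16% in these data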;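 also: peak over basal fluorescence ratio within a 140 s kinetic read after compound addition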
# CHRM5 agonist: CHRM5 agonism in calcium assay; P08912; AID 624037; CHO-K1 hM5 cells, Fluo-8 calcium fluorescence; 0% DMSO wells, 100% maximal acetylcholine response; activation, % at 3 µM; 360,000 compounds, 0.19% hits;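 active = activation above the run's mean over test compounds plus 3 SD, cut at about 23% in these data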;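 also: signal is peak over basal fluorescence ratio across the kinetic read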
# M5 PAM: potentiates acetylcholine response at human M5 receptor; P08912; AID 624038; 360,000 compounds, 0.3% hits; CHO-K1 hM5, Fluo-8 calcium, ACh EC20 PAM; 0% = ACh EC20, 100% = ACh EC100; activation, % at 3 µM;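 active = activation above the run cutoff, the mean activation of all test compounds plus 3 SD, cut at about 18% in these data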
#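 System: CHO-K1 hM5 cells. Reagent: acetylcholine, EC20 level. Compound dosing: single dose, 3 µM nominal final test concentration. Timing: Post-acetylcholine fluorescence recording 140 s. Detection: Fluo-8 calcium fluorescence. Read-out: % activation, ACh-normalized. Benchmarks: ACh EC20 and EC100 wells. Repeats: singlicate, one well per test compound.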
# Starred values were filed as active, the others as inactive. A selection: hits, their analogues and other compounds. The true share with any hit is near 2.1%.
SMILES,M1 PAM,M5 antag,M1 antag,M1 ag,CHRM5 agonist,M5 PAM
Cc1ncc(C[n+]2csc(CCOC(=O)C34CC5CC(CC(C5)C3)C4)c2C)c(N)n1,-17.6,4.2,8.6,-15.4,-10.5,-14.2
CC(=O)c1cccc(NC(=O)COC(=O)COc2ccccc2C)c1,5.8,6.1,-9.4,-3.3,-0.9,-6.1
Cc1ccsc1/C=N/NC(=O)c1nnn(-c2nonc2N)c1C(C)C,1.4,2.7,-7.6,4.0,3.8,-1.6
CCNc1nc(NCC)n2c(SCC(=O)Nc3cccc(Cl)c3)nnc2n1,17.5,-7.8,-16.7,2.1,0.7,22.3*
C=CCn1c(SCC(=O)NCc2ccco2)nc2ccccc2c1=O,-32.6,12.5,99.9*,-12.9,-1.1,-2.0
CCOC(=O)N1CCN(c2nnc(-c3ccccc3)c3ccccc23)CC1,-23.5,-0.4,18.5,-10.6,-5.4,-0.2
S=c1[nH]nc(CN2CCCCC2)n1-c1ccc(Cl)cc1,-0.5,9.9,4.0,-1.6,1.8,-12.5
CC(=O)/C=C1/C(=O)Nc2ccccc21,13.2,28.4*,-9.6,-3.6,0.3,9.2
c1ccc(Oc2cccc(OCCCn3cncn3)c2)cc1,20.7*,-4.0,-26.1,5.5,-4.6,-1.9
Cc1ccc(-n2nc3c(n2)/C(=N/O)CC/C3=N\O)cc1,6.4,-3.4,-4.9,-1.2,-3.5,34.5*
CCS(=O)(=O)N1CCN(S(=O)(=O)c2ccc(Cl)s2)CC1,-13.4,6.2,37.2*,-1.9,-3.3,-2.2
CN(C)CCC(O)(c1ccccc1)c1ccccc1Cl (configuration not stated),-24.1,14.4,37.8*,-8.5,-11.9,-32.5
Cc1ccc(-n2c(-c3ccccc3)c[n+]3c2CCc2ccccc2-3)c(C)c1,-21.1,34.8*,54.6*,-6.1,-14.2,-21.9
Fc1ccc(-n2c(-c3cc(C4CC4)[nH]n3)n[nH]c2=S)cc1Cl,17.9,-20.4,-12.6,-2.5,2.8,19.4*
CCOC(=O)c1cn(Cc2ccc(C)cc2)c2cc(F)ccc2c1=O,17.6,0.9,-10.0,16.7*,0.1,3.2
COc1ccc(C(CNC(=O)c2cccc(NS(=O)(=O)c3ccc(C)c(F)c3)c2)N(C)C)cc1 (configuration not stated),-7.8,11.4,11.7,-7.5,-7.3,-7.0
Cc1ccccc1C(=O)NC1CCN(Cc2nnnn2C(C)(C)C)CC1,4.5,-3.1,3.7,-4.2,1.7,6.5
CCOC(=O)c1ccc(NC(=S)NNC(C)(C)C)cc1,2.9,-1.7,3.0,-3.3,2.2,8.6
S=c1nc[nH]c2c1ncn2C1CCCO1 (configuration not stated),6.6,-16.6,-11.7,-2.7,-0.7,18.7*
COc1ccc(CNS(=O)(=O)c2ccc(-c3ccc(=O)[nH]n3)o2)cc1,4.2,12.8,1.4,-2.9,-3.3,-2.1
C[n+]1c(-c2ccccc2)cc2c(=Cc3ccc([N+](=O)[O-])cc3)c3ccccc3n21,-27.2,10.6,42.2*,-8.1,-12.1,-5.9
CCOc1ccccc1C1C2C(=O)N(c3ccccc3)C(=O)C2ON1c1ccccc1 (configuration not stated),-11.7,5.1,27.6*,-4.2,1.2,-13.9
O=C(Nc1cccnc1)c1ccc(COc2cc(Cl)ccc2Cl)o1,-3.9,5.4,12.4,-1.9,1.9,-6.8
CC(=O)c1ccccn1,-2.7,2.5,-1.4,-1.3,2.0,0.5
O=C(Nc1cccn(Cc2ccc(F)cc2)c1=O)NC1CCCCC1,-0.1,2.2,9.2,-2.2,1.1,-2.7
SMILES,M1 PAM,M5 antag,M1 antag,M1 ag,CHRM5 agonist,M5 PAM
CCCn1c2c(c(=N)c3c1CCC3)CCC2,2.0,0.9,-1.2,-4.9,-1.6,0.1
CCOC(=O)/C(=C\C=C1/Sc2ccccc2N1CC)C(C)=O,-13.4,10.2,25.1,46.9*,35.6*,-15.2
CC1=CC(=O)C=C(C)C1=NOS(=O)(=O)c1ccccc1,4.3,41.4*,18.5*,11.1,23.5*,2.1
O=C(O)CSc1cn(Cc2ccccc2)c2ccccc12,8.7,-0.8,-11.7,-2.9,-3.7,-0.3
COc1ccc(CCC(=O)NCc2cccc(C(F)(F)F)c2)cc1,2.2,15.0,-5.5,-6.9,-3.6,-2.6
COc1ccc(Cl)cc1NC(=O)c1c(-c2ccccc2)noc1C,-14.4,11.8,26.9,-3.6,-4.8,-33.9
CCOC(=O)c1cnc(SC)nc1Oc1cccc(NC(=O)c2ccc(C)cc2)c1,-3.2,2.1,-5.7,-2.0,-2.0,-0.6
CN(c1ccccc1)S(=O)(=O)c1ccc(C(=O)NCC(c2ccco2)N2CCCCC2)cc1 (configuration not stated),-18.8,9.3,36.1*,-6.4,-9.0,-10.9
CN(C)c1ccc(C=C2C=Cc3ccccc32)cc1,14.8,9.2,-11.6,4.3,1.6,-2.1
CCOC(=O)c1nc(C)[nH]c1C(=O)OCC,2.8,13.2,-3.0,-4.0,-1.2,-12.3
O=C(CCN1C(=O)C2C3CC(C(Br)C3Br)C2C1=O)OCC(=O)c1cccc([N+](=O)[O-])c1 (configuration not stated),15.2,-10.9,-15.8,-2.0,0.2,6.7
CC1CCCCN1CCNC(=O)CC1Oc2ccccc2NC1=O (configuration not stated),-23.7,13.0,35.9*,-13.3,-6.1,-23.0
CC(C)OC(=O)c1cc2c(ccn2C)n1CC(=O)N(Cc1ccccc1)c1ccc(F)cc1,-0.9,6.4,-2.2,-2.4,-3.8,-4.8
Cn1ccc(C(=O)NC(=S)N2CCSCC2)n1,-2.1,2.6,-0.8,-2.0,-1.5,-1.8
O=C(c1ccc(-c2nc3ccccc3s2)o1)N1CCN(c2ccccc2O)CC1,-2.0,33.9*,11.2,-3.3,-5.0,-17.5
O=C(Cc1ccccc1)NC(NC(=O)Cc1ccccc1)c1cccc([N+](=O)[O-])c1,9.5,-10.4,-5.6,-4.7,-3.1,4.5
CSc1ccccc1-n1nnnc1SCC(=O)NCc1cccs1,4.6,2.9,-23.0,-5.5,-6.3,0.4
O=C(Nc1nnc(C(F)(F)F)s1)c1ccc(Br)s1,-3.4,16.7,28.4*,3.2,10.3,-7.8
O=C(Nc1ccc(Cl)c(Cl)c1)OCc1cccnc1,-8.2,31.2*,32.6*,-0.4,4.8,-16.3
Nc1ccc(N2CCN(C(=O)c3cccs3)CC2)cc1,-1.3,-4.8,7.8,-5.5,-0.4,0.9
CC(=O)Nc1c(NC(C)C)c2ccccc2oc1=O,13.7,-1.6,-9.8,1.4,-1.5,21.8*

# Assay outcomes from PubChem.
